Compounds with a hit are over-represented: about 3.7% of the library has one in this group of screens.
hERG rescue: hERG (human) protection from proarrhythmic block; Q12809; CHO-hERG, FluxOR thallium flux, dofetilide IC70 present; activation (rescue from dofetilide block), less the hit threshold, % at 10 µM; actives 0.51% (n = 310,000); AID 1511;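 active = activation above the mean of controls blocked by dofetilide plus 5 SD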;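 also: thallium influx through hERG after potassium depolarization seen as dye fluorescence rise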
KCNK3 inh: human KCNK3 channel inhibition, primary screen | B-score at 10 µM | AID 602410 | actives 0.84% (n = 340,000) | CHO-KCNK3 thallium flux, FluxOR fluorescence; hits give low values;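 active = B-score under library mean minus 4 SD, starting fluorescence ratio at most library mean plus 5 SD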;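 also: more negative B-score means stronger inhibition of thallium flux through KCNK3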
Target sequence (O14649 whole entry, looked up): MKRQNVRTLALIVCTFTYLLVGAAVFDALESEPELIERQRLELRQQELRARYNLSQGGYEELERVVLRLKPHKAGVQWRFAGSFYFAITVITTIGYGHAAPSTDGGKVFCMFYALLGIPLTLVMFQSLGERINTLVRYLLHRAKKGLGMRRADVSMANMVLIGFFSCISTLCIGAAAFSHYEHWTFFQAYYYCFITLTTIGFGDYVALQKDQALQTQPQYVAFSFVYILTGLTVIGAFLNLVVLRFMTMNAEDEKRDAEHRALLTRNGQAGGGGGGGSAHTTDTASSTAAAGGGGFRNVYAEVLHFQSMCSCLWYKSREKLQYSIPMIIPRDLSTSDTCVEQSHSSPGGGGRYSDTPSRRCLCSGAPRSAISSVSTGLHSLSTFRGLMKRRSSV
Kir21 block: blocks the mouse Kir2.1 inward-rectifier potassium channel. P35561. HEK293-Kir2.1, FluxOR thallium flux fluorescence; hits give low values. B-score at 10 µM. actives 0.85% (n = 310,000). AID 1672;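 active = fluorescence ratio B-score at or below minus 3 SD of library scores, with starting-brightness B-score within 2 SD, cut at about -4.2 in these data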;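 also: channel flux triggered by added potassium and thallium sulfate stimulus; B-score of peak minus minimum fluorescence over baseline after thallium stimulus; more negative B-score means stronger Kir2.1 block with less thallium influx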
KCNK9 block: human KCNK9 channel inhibition. B-score at 10 µM. Q9NPC2. HEK293 KCNK9, FluxOR thallium flux fluorescence; hits give low values. actives 1.2% (n = 310,000);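 active = ratio B-score over 3 SD below the library mean, with starting fluorescence within 5 SD of its mean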;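 also: negative B-score means less thallium flux so channel inhibition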
KCNQ1 inh: inhibitors of human KCNQ1 potassium channel. P51787. CHO-K1 KCNQ1, FluxOR thallium flux fluorescence; hits give high values. B-score at 10 µM. actives 1.3% (n = 310,000);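 active = compounds whose thallium flux B-score, printed positive for inhibition, exceeds three library SD while starting fluorescence stays within three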;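 also: channel opened by potassium depolarization with thallium stimulus after 20 min compound exposure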
KCNQ1 pot: potentiates or activates the human KCNQ1 potassium channel; P51787; AID 2648; B-score at 10 µM; CHO-K1 KCNQ1, thallium flux FluxOR fluorescence; hits give high values; actives 0.35% (n = 310,000);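 active = fluorescence ratio B-score, a plate-corrected score, at least three library SD, with initial intensity B-score within 5 SD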
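System: CHO-K1 cells stably expressing KCNQ1 / Medium: assay buffer for compound exposure, DMSO matched across wells / Reagent: thallium- and potassium-containing depolarizing buffer / Compound: one concentration, matched DMSO / Incubation: 20 min compound pretreatment at room temperature / Measured by: kinetic FluxOR fluorescence, 10 s baseline plus 110 s post-stimulus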
Active calls of the source: *; i = inactive; / = not tested or not shown.

SMILES | hERG rescue | KCNK3 inh | Kir21 block | KCNK9 block | KCNQ1 inh | KCNQ1 pot
Cc1cccc(NC(=O)c2n[nH]c([N+](=O)[O-])c2Br)c1C | -14.3 | i | -0.05 | i | 7* | i
CC(=O)NNC(=S)NC(=O)C(c1ccccc1)c1ccccc1 | -16.2 | i | 0.91 | i | i | i
CC(C)C[C@@]12C(=O)N(c3cccc(Br)c3)C(=O)N1[C@H](c1ccc(F)cc1)[C@@H]1C(=O)N(C3CCCCC3)C(=O)[C@@H]12 | -10.0 | i | -0.01 | i | i | i
O=[N+]([O-])c1c(Nc2ccccc2O)ccc2nonc12 | -1.1 | i | 1.48 | i | i | i
O=C(/C=C/c1ccc(Br)o1)NCc1ccccc1 | -5.8 | i | -0.18 | -6.78* | i | i
CCOC(=O)Cc1csc(NC(=S)NC(=O)c2ccccc2)n1 | -5.2 | i | -0.96 | i | i | i
Fc1cccc(C2NN=C(c3ccccc3)S2)c1 (stereo not drawn) | 10.5* | i | 0.09 | i | i | i
CC(CCc1ccccc1)NC(=O)CN(C)Cc1ccc(F)cc1 (stereo not drawn) | -8.1 | i | -4.48* | i | i | i
COc1ccc(C2=NN(c3ccc(C=O)cc3)C(c3ccccc3)C2)cc1 (stereo not drawn) | -3.7 | / | -0.05 | i | 6* | i
O=C(CNC(=O)c1cccs1)Nc1ncccc1O | -13.4 | i | 1.77 | i | i | i
COc1ccc(CNCc2cccc(OC)c2OC)cc1Br | -19.3 | i | -5.02* | i | i | i
O=C(NNc1ccccc1Br)C(O)(c1cccc(C(F)(F)F)c1)c1cccc(C(F)(F)F)c1 | -5.5 | i | 0.32 | -8.26* | i | i
CCCCC1(Cc2cccc([N+](=O)[O-])c2)C(=O)N(c2ccccc2)N(c2ccccc2)C1=O | -6.5 | i | -0.51 | i | 6* | i
O=C(CCS(=O)(=O)c1ccccc1)Nc1nncs1 | -1.9 | i | -0.76 | i | i | i
COc1ccc(/C(C)=N/NC(=O)c2ccccc2OCc2ccccc2)c(OC)c1 | -3.3 | i | 1.34 | i | i | i
NC1=NC[C@H](Cc2ccccc2)N1CCCCC1CCCCC1 | -25.4 | i | -5.78* | i | i | i
CC(C)(C)C(=O)NC(=S)NNC(=O)C(c1ccccc1)c1ccccc1 | -8.3 | i | -1.35 | i | i | 31*
CCOC(=O)C1(CCOc2ccccc2)CCN(Cc2cccs2)CC1 | -11.1 | i | -5.04* | i | i | i
N#C/C(=C\c1cccc(Oc2ccccc2)c1)C(=O)N1CCOCC1 | -22.1 | i | -13.1* | i | i | i
Cc1ccc(-n2nnnc2C(Cl)c2nnnn2-c2ccc(C)cc2)cc1 | -9.1 | i | -11.5* | i | i | i
O=C(Nc1cccc(N2C(=O)C=CC2=O)c1)c1cccs1 | -25.8 | i | -5.94* | i | i | i
Cc1ccc(OCCOc2ccc(S(=O)(=O)N3CCCC3)cc2C(N)=O)cc1 | / | i | / | / | / | /
Cc1cc(C(=O)Nc2c(F)cc(F)cc2Br)n(-c2ccccc2)n1 | -5.3 | i | 0.02 | i | i | i
Cc1ccc(C(=O)NCCOc2ccc(Cl)cc2)cc1 | -0.7 | i | 0.7 | i | i | i
CCC(Oc1ccccc1)C(=O)Nc1ccccc1OC (stereo not drawn) | -7.5 | i | -1.16 | i | i | i
SMILES | hERG rescue | KCNK3 inh | Kir21 block | KCNK9 block | KCNQ1 inh | KCNQ1 pot
O=[N+]([O-])c1ccc(CN2CCC(Cc3ccccc3)CC2)cc1 | -8.5 | i | 0.32 | i | i | i
CCn1c(COc2cccc3ccccc23)nnc1SCC(=O)OC1CCCCC1 | -32.4 | i | -1.2 | i | 10* | i
CC(C)(C)n1nnnc1C(c1cccs1)N1CCN(Cc2ccccc2)CC1 (stereo not drawn) | -3.0 | i | -0.99 | i | i | i
CC(C)Cn1c(N)c(C(=O)COC(=O)c2cccn2C)c(=O)n(C)c1=O | / | i | / | / | / | /
CCCCN(C(=O)c1ccc2c(c1)OCO2)c1ccccc1 | -11.0 | i | -5.4* | i | i | i
O=c1c2c3c(sc2nc(NCCO)n1Cc1ccco1)CCCCC3 | -2.0 | i | -0.14 | i | i | i
Cc1ccc(OCC(=O)N2N=C(C(F)(F)F)CC2(O)C(C)(C)C)cc1C (stereo not drawn) | -6.0 | i | -4.25* | i | 7* | i
N#C/C(=C\c1cccs1)C(=O)c1ccccc1Cl | -3.9 | i | -6.99* | i | i | i
CCC(C)OC(=O)C[N+](C)(C)CCOC1CC2CCC1(C)C2(C)C (stereo not drawn) | -9.1 | i | -2.12 | i | 7* | i
O=S(=O)(Nc1nc2ccc(Cl)cc2s1)c1cccs1 | -7.7 | i | 1.64 | i | i | i
O=C(CN1CCN(c2ncc(C(F)(F)F)cc2Cl)CC1)N1CCN(c2ncc(C(F)(F)F)cc2Cl)CC1 | -10.0 | i | 1.36 | i | i | i
Cc1ccc(N2CC(C(=O)OCC(=O)c3ccc[nH]3)CC2=O)cc1 (stereo not drawn) | -18.1 | i | -0.26 | i | i | i
CCOC(=O)c1c(NC(=S)NCCc2ccccc2)sc2c1CC(C(C)C)OC2 (stereo not drawn) | 1.4 | i | 1.32 | i | i | 8*
CCN(CC(=O)NCc1cccs1)C(=O)c1ccc(S(=O)(=O)Nc2ccccc2)cc1 | -4.3 | i | 0.09 | i | i | i
CSc1nnc2n(C)c3c(c(=O)n12)C1(CCCC1)Cc1ccccc1-3 | -19.8 | i | -1.49 | -7.17* | i | i
O=S(=O)(c1ccccc1)N1CCN=C1SCc1cccnc1 | -4.7 | i | -4.24* | i | i | i

Compound activity: PubChem, Johns Hopkins Ion Channel Center
